Laboratory results: ChEMBL document CHEMBL2176930, “Structure-based design of novel inhibitors of the MDM2-p53 interaction” (J Med Chem, 2012)
The source made the active and inactive calls. The rule behind the calls is not given here.

Legend:
[1] = target: T1, Tumour suppressor p53/oncoprotein Mdm2 (Homo sapiens, UniProt Q00987); format: protein assay
SJSA-1 [2] = assay: cells; conditions: Homo sapiens, SJSA-1, 72 h
[3] = target: T1, Tumour suppressor p53/oncoprotein Mdm2; format: protein assay; remark: listed apart in the source
[4] = Volume of distribution at steady state in mouse; format: ADME, organism-based; conditions: in vivo, read-out: Vdss
[5] = Volume of distribution at steady state in rat; format: ADME, organism-based; conditions: in vivo, read-out: Vdss
HCT-116 = assay: Induction of p21 mRNA expression in p53 deficient human HCT116 cells after 7 hrs by RT-PCR analysis; format: functional, cell-based
How it was run: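 HCT116 p53−/− cells exposed to compound for 7 h. Total RNA extracted and p21 mRNA quantified by quantitative RT-PCR.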

CYP3A4 [6] = target: T2, CYP3A4 (Homo sapiens, UniProt P08684); assay: Inhibition of human CYP3A4 at 3 uM; format: ADME
T2 sequence (P08684 whole entry): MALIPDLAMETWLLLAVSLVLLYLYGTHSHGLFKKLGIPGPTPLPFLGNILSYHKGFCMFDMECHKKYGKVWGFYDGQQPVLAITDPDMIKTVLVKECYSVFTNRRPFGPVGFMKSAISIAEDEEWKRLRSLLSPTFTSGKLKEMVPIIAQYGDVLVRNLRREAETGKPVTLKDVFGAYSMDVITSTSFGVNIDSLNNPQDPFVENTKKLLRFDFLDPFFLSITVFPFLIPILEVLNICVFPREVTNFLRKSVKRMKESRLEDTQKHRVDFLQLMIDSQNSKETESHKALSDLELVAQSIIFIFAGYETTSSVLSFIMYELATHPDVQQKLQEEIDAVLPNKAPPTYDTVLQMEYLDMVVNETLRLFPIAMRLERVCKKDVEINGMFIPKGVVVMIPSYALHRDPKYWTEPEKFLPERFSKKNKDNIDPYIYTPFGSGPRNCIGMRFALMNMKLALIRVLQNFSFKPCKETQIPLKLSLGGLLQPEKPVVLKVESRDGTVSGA

SJSA-1 [7] = assay: animal or person; conditions: Mus musculus, SJSA-1, po, 336 h
PXR (NR1I2) = target: T3, PXR (NR1I2) (Homo sapiens, UniProt O75469); assay: Activation of human PXR at 2 uM relative to control; conditions: read-out: Activity
T3 sequence (O75469 whole entry): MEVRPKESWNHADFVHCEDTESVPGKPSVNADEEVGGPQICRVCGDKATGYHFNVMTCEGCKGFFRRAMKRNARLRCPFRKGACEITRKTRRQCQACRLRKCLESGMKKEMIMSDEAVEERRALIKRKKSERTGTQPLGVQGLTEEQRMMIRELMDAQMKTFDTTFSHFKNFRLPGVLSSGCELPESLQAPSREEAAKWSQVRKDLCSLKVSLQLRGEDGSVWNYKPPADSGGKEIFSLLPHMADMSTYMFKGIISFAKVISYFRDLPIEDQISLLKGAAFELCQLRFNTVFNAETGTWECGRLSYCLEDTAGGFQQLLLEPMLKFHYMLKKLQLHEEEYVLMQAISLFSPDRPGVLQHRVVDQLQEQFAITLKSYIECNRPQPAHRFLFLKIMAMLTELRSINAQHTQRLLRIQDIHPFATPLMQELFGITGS

CYP3A4 [8] = target: T2, CYP3A4; assay: Time dependent inhibition of human CYP3A4 assessed as residual activity at 10 uM after 15 mins relative to control; format: ADME; conditions: read-out: Activity
[9] = Oral bioavailability in rat; format: ADME, organism-based; conditions: in vivo
[10] = Plasma clearance in rat; format: ADME, organism-based
Mus musculus [11] = assay: Activity at p53 in human SJSA1 cells xenografted po dosed mouse assessed as induction of p21 mRNA expression administered once measured after 6 hrs by RT-PCR analysis; conditions: SJSA-1
SJSA-1 [12] = assay: Antitumor activity against human SJSA1 cells xenografted in po dosed athymic nude mouse assessed as tumor growth inhibition administered qd after 14 days
SJSA-1 [13] = assay: animal or person; conditions: Mus musculus, SJSA-1, po, 336 h, read-out: TGI
[14] = Intrinsic clearance in human hepatocytes assessed per million cells; format: ADME, cell-based, Hepatocyte; conditions: read-out: CLH
[15] = Plasma clearance in mouse; format: ADME, organism-based
[16] = Oral bioavailability in mouse; format: ADME, organism-based; conditions: in vivo
SJSA-1 [17] = assay: Antitumor activity against human SJSA1 cells xenografted in athymic nude mouse assessed as tumor growth regression at 150 mg/kg, po qd for 14 days; format: functional, organism-based; design: dose 150 mg/kg
Mus musculus [18] = assay: Activity at p53 in human SJSA1 cells xenografted po dosed mouse assessed as induction of p21 mRNA expression administered qd for 4 days by RT-PCR analysis relative to control; format: functional, organism-based; conditions: SJSA-1
How it was run: (§1)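 Female athymic nude mice carrying subcutaneous SJSA-1 tumours (5 × 10^6 cells implanted; dosing at ∼175 mm3). Oral dosing q.d. for 4 days. Tumours were snap-frozen and p21 mRNA measured by quantitative RT-PCR. Reported as mean fold induction over vehicle tumours, with SEM.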

[19] = Volume of distribution in cynomolgus monkey; format: ADME, organism-based, Macaca fascicularis; conditions: in vivo
Mus musculus [20] = assay: Activity at p53 in human SJSA1 cells xenografted mouse assessed as induction of p21 mRNA expression at 150 mg/kg, qd for 4 days by RT-PCR analysis; format: functional, organism-based; design: dose 150 mg/kg; conditions: SJSA-1
How it was run: as §1

SJSA-1 [21] = assay: Antitumor activity against human SJSA1 cells xenografted in po dosed mouse assessed as tumor growth inhibition administered bid measured twice per weak; format: functional, organism-based
How it was run: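 Female athymic nude mice implanted subcutaneously with 5 × 10^6 SJSA-1 cells. Vehicle or compound at 25, 50, 75 or 100 mg/kg b.i.d. by oral gavage, starting on day 10 at ∼200 mm3 tumours (n = 10/group). Tumour size and body weight measured twice weekly; mean tumour volume ± SEM.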

T1 sequence (P04637 whole entry): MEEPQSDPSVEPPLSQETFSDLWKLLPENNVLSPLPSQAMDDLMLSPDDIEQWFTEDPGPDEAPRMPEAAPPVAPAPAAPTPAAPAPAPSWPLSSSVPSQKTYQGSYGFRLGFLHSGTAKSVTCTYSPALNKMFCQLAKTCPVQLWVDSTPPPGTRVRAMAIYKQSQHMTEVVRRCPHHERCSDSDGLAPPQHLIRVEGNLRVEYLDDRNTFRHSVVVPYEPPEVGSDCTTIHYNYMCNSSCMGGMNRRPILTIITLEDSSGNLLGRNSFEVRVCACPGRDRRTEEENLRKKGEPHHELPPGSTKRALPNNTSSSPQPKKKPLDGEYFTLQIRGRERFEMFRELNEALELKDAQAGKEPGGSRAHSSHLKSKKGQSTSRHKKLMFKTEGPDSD
T1 sequence (Q00987 whole entry): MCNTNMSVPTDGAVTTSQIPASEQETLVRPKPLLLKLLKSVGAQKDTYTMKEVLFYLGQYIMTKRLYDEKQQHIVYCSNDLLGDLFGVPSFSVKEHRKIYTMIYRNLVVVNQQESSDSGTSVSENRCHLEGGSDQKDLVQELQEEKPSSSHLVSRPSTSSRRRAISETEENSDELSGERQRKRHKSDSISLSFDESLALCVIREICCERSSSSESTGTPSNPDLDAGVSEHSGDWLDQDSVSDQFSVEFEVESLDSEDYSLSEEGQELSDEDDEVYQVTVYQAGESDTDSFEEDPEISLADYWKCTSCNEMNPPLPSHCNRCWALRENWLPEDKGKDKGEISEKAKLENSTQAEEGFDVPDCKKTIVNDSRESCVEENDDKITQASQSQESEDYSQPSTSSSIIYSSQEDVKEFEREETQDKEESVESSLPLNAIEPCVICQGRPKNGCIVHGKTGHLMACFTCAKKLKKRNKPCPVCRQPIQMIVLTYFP

SMILES	IC50 [1]	IC50 [3]	also measured
CC[C@@H](C(=O)OC(C)(C)C)N1C(=O)[C@@H](Cc2nnn[nH]2)C[C@H](c2cccc(Cl)c2)[C@H]1c1ccc(Cl)cc1	0.0018 µM	0.0203 µM	IC50 (SJSA-1 [2]): 0.312 µM
O=C(O)CC[C@H]1C[C@H](c2cccc(Cl)c2)[C@@H](c2ccc(Cl)cc2)N(CC2CC2)C1=O	0.57 µM	6.63 µM	–
C=CC[C@H]1C[C@H](c2cccc(Cl)c2)[C@@H](c2ccc(Cl)cc2)N(CC2CC2)C1=O	6.5 µM	> 30 µM	–
CCOC(=O)[C@H](CC)N1C(=O)CC[C@H](c2cccc(Cl)c2)[C@H]1c1ccc(Cl)cc1 (racemic)	0.94 µM	18.7 µM	–
CCOC(=O)[C@H](C)N1C(=O)CC[C@H](c2cccc(Cl)c2)[C@H]1c1ccc(Cl)cc1 (racemic)	1.7 µM	> 30 µM	–
CCCN1C(=O)CC[C@H](c2cccc(Cl)c2)[C@H]1c1ccc(Cl)cc1 (racemic)	1.9 µM	> 30 µM	–
O=C(O)CC[C@@H]1C[C@H](c2cccc(Cl)c2)[C@@H](c2ccc(Cl)cc2)N(CC2CC2)C1=O	0.34 µM	6.64 µM	–
N#CC[C@H]1C[C@H](c2cccc(Cl)c2)[C@@H](c2ccc(Cl)cc2)N(CC2CC2)C1=O	2.34 µM	> 30 µM	–
CC[C@@H](C(=O)OC(C)(C)C)N1C(=O)[C@@](C)(CC(=O)O)C[C@H](c2cccc(Cl)c2)[C@H]1c1ccc(Cl)cc1	–	–	Vd [4]: 1.3 L/kg; Vd [5]: 1.5 L/kg; Activity (HCT-116): inactive; inhibition at 3 µM (CYP3A4 [6]): 40%; ED50 (SJSA-1 [7]): 118 mg/kg; activity at 2 µM (PXR (NR1I2)): 27%; activity at 0.25 h, 10 µM (CYP3A4 [8]): 77%; bioavailability [9]: 77%; clearance [10]: 45 mL/min/kg; Activity (Mus musculus [11]): Dose-dependent effect; TGI (SJSA-1 [12]): Dose-dependent effect; inhibition in vivo at 200 mg/kg (SJSA-1 [13]): 91%; hepatocyte CLint [14]: 26 µL/min/1e6 cells; clearance [15]: 25 mL/min/kg; bioavailability [16]: 36%
O=C1CC[C@H](c2cccc(Cl)c2)[C@@H](c2ccc(Cl)cc2)N1 (racemic)	10 µM	> 30 µM	–
O=C1CC[C@H](c2cccc(Cl)c2)[C@@H](c2ccc(Cl)cc2)N1Cc1ccccc1 (racemic)	5.4 µM	> 30 µM	–
CC[C@@H]([C@H](C)O)N1C(=O)[C@@](C)(CC(=O)O)C[C@H](c2cccc(Cl)c2)[C@H]1c1ccc(Cl)cc1	–	–	Activity (SJSA-1 [17]): Active; Vd [4]: 5.2 L/kg; Vd [5]: 12 L/kg; Activity (Mus musculus [18]): Dose-dependent effect; ED50 (SJSA-1 [7]): 78 mg/kg; Vd [19]: 6.2 L/kg; Activity (Mus musculus [20]): Dose-dependent effect; Activity (SJSA-1 [21]): Dose-dependent effect
COC(=O)CN1C(=O)CC[C@H](c2cccc(Cl)c2)[C@H]1c1ccc(Cl)cc1 (racemic)	5.5 µM	> 30 µM	–
O=C1CC[C@@H](c2cccc(Cl)c2)[C@H](c2ccc(Cl)cc2)N1CC1CC1	> 30 µM	> 30 µM	–
CC(C)CN1C(=O)CC[C@H](c2cccc(Cl)c2)[C@H]1c1ccc(Cl)cc1 (racemic)	2.3 µM	> 30 µM	–
CCC[C@@H](C(=O)OCC)N1C(=O)CC[C@H](c2cccc(Cl)c2)[C@H]1c1ccc(Cl)cc1 (racemic)	1.4 µM	> 30 µM	–
O=C1CC[C@H](c2cccc(Cl)c2)[C@@H](c2ccc(Cl)cc2)N1CC1CC1	0.82 µM	> 30 µM	–
O=C1CC[C@H](c2cccc(Cl)c2)[C@@H](c2ccc(Cl)cc2)N1CC1CC1 (racemic)	1.5 µM	–	–
CCOC(=O)[C@@H](CC)N1C(=O)CC[C@H](c2cccc(Cl)c2)[C@H]1c1ccc(Cl)cc1 (racemic)	3.5 µM	> 30 µM	–
CC[C@@H](C(=O)OC(C)(C)C)N1C(=O)[C@@](C)(Cc2nnn[nH]2)C[C@H](c2cccc(Cl)c2)[C@H]1c1ccc(Cl)cc1	0.0009 µM	0.009 µM	IC50 (SJSA-1 [2]): 0.17 µM; inhibition at 3 µM (CYP3A4 [6]): 80%; activity at 2 µM (PXR (NR1I2)): 65%; activity at 0.25 h, 10 µM (CYP3A4 [8]): 30%
CCC(CC)N1C(=O)[C@@](C)(CC(=O)O)C[C@H](c2cccc(Cl)c2)[C@H]1c1ccc(Cl)cc1	–	–	IC50 (SJSA-1 [2]): 0.54 µM
CCCCN1C(=O)CC[C@H](c2cccc(Cl)c2)[C@H]1c1ccc(Cl)cc1 (racemic)	2.7 µM	> 30 µM	–
